The text below walks through data of paper PMC10205660 (Chemistry (Weinheim an der Bergstrasse, Germany), 2023).

For one assay, the system named is A549 (lung cancer). Briefly: Antiproliferative activity, A549. The assay is classed as cell-based.
For the next assay, the system named is MRC5. The following applies: read-out: IC50 against normal cell line MRC5; cited from earlier work.
Another assay has as its system K562 (leukemia). Briefly: Antiproliferative activity, K562. The assay is classed as cell-based.
For another assay, the system named is HEK293. The following applies: read-out: IC50 against normal cell line HEK293; cited from earlier work.
The next assay concerns MCF7 (breast cancer). Briefly: Antiproliferative activity, MCF7. Format: cell-based.
For assay [1], the system named is Hsp90-dependent client proteins (pAkt, Cyclin D1, GLUT1), Hsp70, Hsp90 in MCF7 cells. The note with it: MCF7, 48-hour incubation; cited from earlier work.
For assay [2] the test system is unchanged. Format: cell-based. The following applies: MCF7, 48 h, Western blot; versus vehicle 0.25% DMSO. Put shortly: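 MCF7 cells exposed to test compound at the stated amounts for 48 h, alongside vehicle (0.25% DMSO) and 1 μM geldanamycin as the reference Hsp90 inhibitor. Cell lysates were immunoblotted for pAkt, Cyclin D1, GLUT1, Hsp70, Hsp90 and F1F0 ATP synthase.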

In assay [3] the test system is MCF7, K562 and A549 cell lines. Briefly: Antiproliferative activity, statements in text without a single cell line. The assay is classed as cell-based. The following applies: versus cruentaren A; cell line not stated.
[4] abbreviates: Homo sapiens, A549, read-out: IC50 values A549.
The mark [5] stands for this setting: Homo sapiens, K562, read-out: IC50 values K562, K562.
The mark [6] stands for this setting: Homo sapiens, MCF7, read-out: IC50 values MCF7, MCF7.

Read-outs that look alike come from different tables or passages of the source.

With `CCCC(O)C(C)C(=O)NC/C=C\CC(C)C(O)C(C)C1C/C=C\CC(C)C(O)Cc2cc(OC)cc(O)c2C(=O)O1` (centres unmarked) [Compound 1, Cruentaren A, reference compound], the IC50 in the assay on A549 (lung cancer) (read-out: IC50 values A549, A549) is 0.75 nM; in the assay on MRC5, more than 500 nM; in the assay on K562 (leukemia) (read-out: IC50 values K562, K562) it was 1.5 nM; with HEK293, more than 500 nM; in the assay on MCF7 (breast cancer) (read-out: IC50 values MCF7, MCF7), 4.67 nM. Moreover, in assay [1], the “degradation of Hsp90-dependent client proteins” value is on record as “induced the degradation”.

With `CCC[C@H](O)[C@@H](C)C(=O)NC/C=C\C[C@@H](C)[C@@H](O)[C@H](C)[C@@H]1C/C=C\C[C@H](C)[C@H](OC(=O)[C@@H](C)N)Cc2cc(OC)cc(O)c2C(=O)O1` [Compound 4, (3S,8S,9R,Z)-14-hydroxy-3-((2S,3R,4R,Z)-3-hydroxy-8-((2R,3S)-3-hydroxy-2-methylhexanamido)-4-methyloct-6-en-2-yl)-12-methoxy-8-methyl-1-oxo-3,4,7,8,9,10-hexahydro-1H-benzo[c][1]oxacyclododecin-9-yl D-alaninate], the half-inhibitory concentration (IC50) came out at 2450 nM in the assay with A549 (lung cancer) (setting [4]), 1320 nM with K562 (leukemia) (setting [5]) and 55.5 nM in the assay on MCF7 (breast cancer) (setting [6]). Besides, the “levels of Hsp70 and Hsp90 (heat shock response)” value (shortened to “levels of Hsp70 and Hsp90”) in assay [2] is on record as “remained at the same level as vehicle control”.

Turning to `CCC[C@H](O)[C@@H](C)C(=O)NC[C@H](O)[C@H](O)C[C@@H](C)[C@@H](O)[C@H](C)[C@@H]1C/C=C\C[C@H](C)[C@H](O)Cc2cc(OC)cc(O)c2C(=O)O1` [Compound 14, (2R,3S)-N-((2S,3R,5R,6R,7S)-7-((3S,8S,9R,Z)-9,14-dihydroxy-12-methoxy-8-methyl-1-oxo-3,4,7,8,9,10-hexahydro-1H-benzo[c][1]oxacyclododecin-3-yl)-2,3,6-trihydroxy-5-methyloctyl)-3-hydroxy-2-methylhexanamide], in assay [3], the “fold reduction in activity compared to cruentaren A” value was ~ 40 fold. In addition, the IC50 is 1540 nM with A549 (lung cancer) (setting [4]), 1270 nM with K562 (leukemia) (setting [5]) and 189 nM in the assay with MCF7 (breast cancer) (setting [6]).

In the case of `CCC[C@H](O)[C@@H](C)C(=O)NC[C@@H]1C[C@@H]1C[C@@H](C)[C@@H](O)[C@H](C)[C@@H]1C/C=C\C[C@H](C)[C@H](O)Cc2cc(OC)cc(O)c2C(=O)O1` [Compound 15, (2R,3S)-N-(((1R,2R)-2-((2R,3R,4S)-4-((3S,8S,9R,Z)-9,14-dihydroxy-12-methoxy-8-methyl-1-oxo-3,4,7,8,9,10-hexahydro-1H-benzo[c][1]oxacyclododecin-3-yl)-3-hydroxy-2-methylpentyl)cyclopropyl)methyl)-3-hydroxy-2-methylhexanamide], in assay [3], the “fold reduction in activity compared to cruentaren A” value is listed as 100 fold. The IC50 worked out at 1240 nM with A549 (lung cancer) (setting [4]), 1120 nM with K562 (leukemia) (setting [5]) and 520 nM in the assay with MCF7 (breast cancer) (setting [6]).

With `CCC[C@H](O)[C@@H](C)C(=O)NC/C=C/C[C@@H](C)[C@@H](O)[C@H](C)[C@@H]1C/C=C\C[C@H](C)[C@H](O)Cc2cc(OC)cc(O)c2C(=O)O1` [Compound 16, (2R,3S)-N-((5R,6R,7S,E)-7-((3S,8S,9R,Z)-9,14-dihydroxy-12-methoxy-8-methyl-1-oxo-3,4,7,8,9,10-hexahydro-1H-benzo[c][1]oxacyclododecin-3-yl)-6-hydroxy-5-methyloct-2-en-1-yl)-3-hydroxy-2-methylhexanamide], the IC50 in the assay with A549 (lung cancer) (setting [4]) is 1750 nM; in the assay with K562 (leukemia) (setting [5]), 48.3 nM; with MCF7 (breast cancer) (setting [6]), 6.37 nM. The “levels of Hsp70 and Hsp90” value in assay [2] was “remained at the same level as vehicle control”.

Turning to `COC1=C2C[C@@H](C)C[C@H](OC)[C@H](O)[C@@H](C)/C=C(\C)[C@H](OC(N)=O)[C@@H](OC)/C=C\C=C(/C)C(=O)NC(=CC1=O)C2=O` [geldanamycin, reference compound], the “levels of Hsp70 and Hsp90” value in assay [2] was “increased”.
